Experimental data from paper PMC5522751 (Bioorganic & medicinal chemistry, 2017).

Legend:
[1] = target: human 20S proteasome trypsin-like (T-L, β2) site (Homo sapiens, UniProt P49720+Q99436); experiment: Fluorogenic assay for 20S human proteasome inhibition, trypsin-like site; type: biochemical
human FAS-TE = human FAS-TE (Homo sapiens, UniProt P49327); experiment: Fluorogenic assay for human FAS-TE inhibition; type: biochemical; details: for reduction (drop) of FAS-TE activity: compared to 21
FAS = FAS (Homo sapiens, UniProt P49327); experiment: Activity-based in situ competitive labelling against ABPP probe 28, FAS band; type: cell-based; details: MCF-7 cells, 30 min preincubation with inhibitor, then 10 µM probe 28 for 30 min
In short: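 Cells at 80–90% confluency were washed and given serum-free medium with test compound (10–100 µM; 1, 2.5, 5, 10-fold excess over probe) or DMSO, 30 min at 37 °C, 5% CO2. Alkyne probe was added (10 µM final) for 30 min. Soluble lysate (1% NP-40/1% deoxycholate, ~1.0 mg/mL) was clicked to TAMRA-N3 (100 µM; 1 mM CuSO4, 1 mM TCEP, 100 µM TBTA) for 1–1.5 h, RT, dark. Read-out: 10% SDS-PAGE, in-gel fluorescence.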

[2] = target: human 20S proteasome caspase-like (C-L, β1) site (Homo sapiens, UniProt P28072+Q99436); experiment: Fluorogenic assay for 20S human proteasome inhibition, caspase-like site; type: biochemical
[3] = target: ChT-L (proteasome beta-5, PSB-5) (Homo sapiens, UniProt P20618+P28074); experiment: Activity-based in situ competitive labelling against ABPP probe 28, ChT-L; type: cell-based; details: MCF-7 cells, 30 min preincubation with inhibitor, then 10 µM probe 28 for 30 min
[4] = target: human 20S proteasome chymotrypsin-like (ChT-L, β5) site (Homo sapiens, UniProt P20618+P28074); experiment: Fluorogenic assay for 20S human proteasome inhibition, chymotrypsin-like site; type: biochemical; details: compared to the diastereomeric β-lactone 21

Chain of human FAS-TE (P49327 2207-2511 limits assumed): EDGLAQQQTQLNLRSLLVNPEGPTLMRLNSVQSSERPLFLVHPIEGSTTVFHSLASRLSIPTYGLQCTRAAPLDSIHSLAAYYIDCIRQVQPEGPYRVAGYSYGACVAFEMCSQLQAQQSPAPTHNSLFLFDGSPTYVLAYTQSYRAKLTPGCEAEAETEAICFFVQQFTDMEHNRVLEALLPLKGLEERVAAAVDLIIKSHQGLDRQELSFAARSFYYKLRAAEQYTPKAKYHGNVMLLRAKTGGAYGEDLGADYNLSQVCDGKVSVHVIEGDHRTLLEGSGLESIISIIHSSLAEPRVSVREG
Chain of FAS (P49327 whole entry): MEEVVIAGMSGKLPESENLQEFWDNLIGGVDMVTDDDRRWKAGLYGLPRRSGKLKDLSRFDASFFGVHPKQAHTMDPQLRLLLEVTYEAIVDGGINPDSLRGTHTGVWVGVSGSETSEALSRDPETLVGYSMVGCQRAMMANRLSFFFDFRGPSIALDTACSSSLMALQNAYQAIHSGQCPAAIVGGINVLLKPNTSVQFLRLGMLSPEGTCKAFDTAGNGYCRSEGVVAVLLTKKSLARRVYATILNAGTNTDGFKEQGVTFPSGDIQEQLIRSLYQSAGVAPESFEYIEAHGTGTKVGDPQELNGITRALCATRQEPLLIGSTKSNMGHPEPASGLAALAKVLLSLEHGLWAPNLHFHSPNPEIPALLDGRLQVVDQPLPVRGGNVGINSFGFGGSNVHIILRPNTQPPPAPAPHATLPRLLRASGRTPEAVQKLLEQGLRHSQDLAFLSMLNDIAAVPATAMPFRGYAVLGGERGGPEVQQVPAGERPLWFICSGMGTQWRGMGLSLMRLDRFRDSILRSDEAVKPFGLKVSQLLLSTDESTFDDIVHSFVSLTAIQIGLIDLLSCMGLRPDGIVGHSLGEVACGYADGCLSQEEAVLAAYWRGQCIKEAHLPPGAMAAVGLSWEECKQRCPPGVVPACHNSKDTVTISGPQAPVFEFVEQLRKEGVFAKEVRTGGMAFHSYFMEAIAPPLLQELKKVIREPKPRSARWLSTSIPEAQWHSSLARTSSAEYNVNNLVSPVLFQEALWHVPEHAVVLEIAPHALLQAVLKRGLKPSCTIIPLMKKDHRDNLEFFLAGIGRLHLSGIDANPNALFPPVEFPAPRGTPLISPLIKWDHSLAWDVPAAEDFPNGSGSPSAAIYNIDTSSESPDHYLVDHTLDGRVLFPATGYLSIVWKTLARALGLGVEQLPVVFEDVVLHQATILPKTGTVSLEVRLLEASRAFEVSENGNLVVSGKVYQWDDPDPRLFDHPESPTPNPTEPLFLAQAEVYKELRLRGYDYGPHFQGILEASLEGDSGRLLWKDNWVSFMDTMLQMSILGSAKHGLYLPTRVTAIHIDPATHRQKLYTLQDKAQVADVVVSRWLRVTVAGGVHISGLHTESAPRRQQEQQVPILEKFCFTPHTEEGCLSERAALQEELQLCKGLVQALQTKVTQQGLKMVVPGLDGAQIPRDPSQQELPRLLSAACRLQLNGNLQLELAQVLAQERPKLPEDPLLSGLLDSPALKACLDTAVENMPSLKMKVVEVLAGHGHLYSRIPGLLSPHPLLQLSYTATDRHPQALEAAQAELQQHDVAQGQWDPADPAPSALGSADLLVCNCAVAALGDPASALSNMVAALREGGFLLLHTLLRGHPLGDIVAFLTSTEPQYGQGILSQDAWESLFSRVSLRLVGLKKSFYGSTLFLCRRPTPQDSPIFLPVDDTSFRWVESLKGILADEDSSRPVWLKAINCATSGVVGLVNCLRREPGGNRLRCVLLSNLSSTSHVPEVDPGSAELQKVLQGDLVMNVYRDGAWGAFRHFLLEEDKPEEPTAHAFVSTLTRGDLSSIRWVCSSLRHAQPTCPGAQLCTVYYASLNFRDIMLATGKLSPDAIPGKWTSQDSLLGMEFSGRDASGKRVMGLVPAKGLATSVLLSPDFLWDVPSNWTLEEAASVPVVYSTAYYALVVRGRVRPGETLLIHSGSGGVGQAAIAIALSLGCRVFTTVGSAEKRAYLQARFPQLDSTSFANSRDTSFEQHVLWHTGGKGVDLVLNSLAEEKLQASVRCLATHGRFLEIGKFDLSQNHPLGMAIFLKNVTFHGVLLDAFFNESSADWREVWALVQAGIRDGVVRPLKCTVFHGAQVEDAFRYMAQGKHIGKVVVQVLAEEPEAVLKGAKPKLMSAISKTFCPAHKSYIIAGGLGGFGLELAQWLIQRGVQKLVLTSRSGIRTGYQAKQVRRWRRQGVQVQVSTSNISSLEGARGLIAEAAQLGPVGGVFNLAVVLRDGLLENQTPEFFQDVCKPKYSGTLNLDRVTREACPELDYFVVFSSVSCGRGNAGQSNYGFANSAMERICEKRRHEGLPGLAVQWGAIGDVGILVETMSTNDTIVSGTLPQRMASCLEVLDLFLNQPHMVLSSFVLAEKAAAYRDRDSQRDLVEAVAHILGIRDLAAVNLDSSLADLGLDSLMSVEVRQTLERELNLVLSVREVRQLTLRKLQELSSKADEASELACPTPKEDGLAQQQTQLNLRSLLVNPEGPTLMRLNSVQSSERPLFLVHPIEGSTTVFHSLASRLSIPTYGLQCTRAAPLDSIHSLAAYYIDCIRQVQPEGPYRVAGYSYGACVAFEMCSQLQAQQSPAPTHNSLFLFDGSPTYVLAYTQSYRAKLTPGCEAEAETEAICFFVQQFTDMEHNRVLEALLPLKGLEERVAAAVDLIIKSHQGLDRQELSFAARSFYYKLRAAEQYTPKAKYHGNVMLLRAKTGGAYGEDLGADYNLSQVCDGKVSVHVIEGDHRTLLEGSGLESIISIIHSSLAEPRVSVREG

SMILES | IC50 [1] | IC50 [2] | also measured
CCCCCC[C@@H]1C(=O)O[C@H]1C(=O)NCCCC[C@H](NC(=O)[C@H](C)NC(=O)OCc1ccccc1)C(=O)OCc1ccccc1 [compound 17] | > 100 µM |  | 
CCCCCC[C@@H]1C(=O)O[C@H]1C(=O)NCCCC[C@H](NC(=O)CNC(=O)OCc1ccccc1)C(=O)OCc1ccccc1 [compound 18] | > 100 µM |  | drop in potency against FAS-TE (human FAS-TE; relative to derivative 17): ~ 3 fold
CCCCCC[C@@H]1C(=O)O[C@H]1C(=O)NCCCC[C@H](NC(=O)[C@H](C)NC(=O)c1ccc(Br)cc1)C(=O)OCc1ccccc1 [compound 20] | > 100 µM |  | 
CCCCCC[C@@H]1C(=O)O[C@H]1C(=O)NCCCC[C@H](NC(=O)OCc1ccccc1)C(=O)N[C@@H](C)C(=O)OCc1ccccc1 [compound 21] | > 100 µM | > 100 µM | excess of inhibitor over probe 28 that resulted in FAS signal reduction (FAS): 10 fold; excess of inhibitor over probe 28 that resulted in ChT-L signal reduction [3]: 2.5 fold; potency against FAS-TE compared to orlistat (human FAS-TE; ratio of IC50 values, more potent than orlistat): 3 X
CCCCCC[C@@H]1C(=O)O[C@H]1C(=O)NCCCC[C@@H]1NC(=O)N([C@@H](C)C(=O)OCc2ccccc2)C1=O [compound 22] | > 100 µM | 7.93 ± 0.21 µM | 
CCCCCC[C@H]1C(=O)O[C@@H]1C(=O)NCCCC[C@H](NC(=O)OCc1ccccc1)C(=O)N[C@@H](C)C(=O)OCc1ccccc1 [compound 23] | > 100 µM | > 100 µM | reduction (drop) of FAS-TE activity (human FAS-TE): ~ 8 fold; reduction of proteasome ChT-L activity [4]: ~ 8 fold
CCCCCC[C@H]1C(=O)O[C@@H]1C(=O)NCCCC[C@H](NC(=O)CNC(=O)OCc1ccccc1)C(=O)OCc1ccccc1 [compound 24] | > 100 µM |  | 
CCCCCC[C@]1(C)C(=O)O[C@H]1C(=O)NCCCC[C@H](NC(=O)[C@H](C)NC(=O)OCc1ccccc1)C(=O)OCc1ccccc1 [compound 25] | > 100 µM |  | excess of inhibitor over probe 28 that resulted in FAS signal reduction (FAS): not able to compete effectively; excess of inhibitor over probe 28 that resulted in ChT-L signal reduction [3]: not able to compete effectively
CCCCCC[C@@]1(C)C(=O)O[C@@H]1C(=O)NCCCC[C@H](NC(=O)[C@H](C)NC(=O)OCc1ccccc1)C(=O)OCc1ccccc1 [compound 26] | > 100 µM |  | 
CCCCCC[C@@]1(C)C(=O)O[C@H]1C(=O)NCCCC[C@H](NC(=O)[C@H](C)NC(=O)OCc1ccccc1)C(=O)OCc1ccccc1 [compound 27] | > 100 µM |  | 
C#Cc1ccc(COC(=O)[C@H](C)NC(=O)[C@H](CCCCNC(=O)[C@@H]2OC(=O)[C@H]2CCCCCC)NC(=O)OCc2ccccc2)cc1 [compound 28] | > 100 µM | > 100 µM | reduction (drop) of FAS-TE activity (human FAS-TE): ~ 2.5 fold
CCCCCCCCCCC[C@@H](C[C@@H]1OC(=O)[C@H]1CCCCCC)OC(=O)[C@H](CC(C)C)NC=O [orlistat, Tetrahydrolipstatin, reference compound] | > 100 µM | > 100 µM | 
